# Assays:
# [1] = target: cGMP-specific 3',5'-cyclic phosphodiesterase (Homo sapiens, UniProt O76074); assay: Inhibition of PDE5
# [2] = Inhibition of PDE6
# [3] = Inhibition of PDE11
# [4] = Aqueous solubility at pH 7.4; format: physicochemical; conditions: aqueous medium
# [5] = Selectivity ratio of IC50 for PDE11 to IC50 for PDE5
# [6] = Selectivity ratio of IC50 for PDE6 to IC50 for PDE5
# [7] = Half life in Sprague-Dawley rat at 2 mg/kg, po and 2mg/kg, iv; format: ADME, organism-based; set-up: dose 2 mg/kg, route oral; conditions: in vivo
# Method in brief: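 Sprague Dawley rats (n = 3) dosed IV at 2 mpk in 70% PEG400/20% 0.05 M citrate buffer/10% ethanol, pH 5.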
Compound,IC50 [1],IC50 [2],IC50 [3],solubility [4],Ratio IC50 [5],Ratio IC50 [6],half-life [7]
COc1ccc(Cn2c(=O)ccc3ccc(-c4ccncc4)cc32)cc1,0.025 µM,0.15 µM,0.041 µM,,,,
O=c1c(NCC2CCOCC2)nc2ccc(-c3ccncc3)nc2n1CC1CCCCC1,0.0009 µM,0.0335 µM,0.0365 µM,,,,
COc1ccc(-c2ccc3nc(NCCN4CCOCC4)c(=O)n(CC4CCCCC4)c3n2)cn1,0.0004 µM,0.0252 µM,0.0059 µM,< 3 µM,,,
CCCCCN1C(=O)CN(C)c2ncc(-c3ccc(F)c(F)c3)cc21,0.043 µM,1.16 µM,> 2 µM,,,,
CCCOCCn1c(=O)c(NCCN2CCOCC2)nc2ccc(-c3c(C)noc3C)nc21,0.0365 µM,1.98 µM,> 2 µM,,,,
COc1ccc(-c2ccc3nc(NCC(=O)N(C)C)c(=O)n(CC4CCCCC4)c3n2)cn1,0.0003 µM,0.072 µM,0.0077 µM,,,,
COc1ncc(-c2ccc3nc(NCC4CCOCC4)c(=O)n(CC4CCCCC4)c3n2)cn1,0.0003 µM,0.0363 µM,0.0082 µM,,,,
COc1ccc(Cn2c(=O)c(NCCN3CCOCC3)nc3ccc(-c4ccc(F)c(F)c4)nc32)cc1,0.002 µM,0.0116 µM,0.482 µM,,100,,
CC(C)OCCn1c(=O)c(NCCN2CCOCC2)nc2ccc(-c3ccc(F)c(F)c3)nc21,0.0525 µM,0.979 µM,1.66 µM,,,,
O=c1c(NCC2CCOCC2)nc2ccc(-c3ccc(O)nc3)nc2n1CC1CCCCC1,0.0029 µM,0.112 µM,0.0792 µM,,,,
CCCOCCn1c(=O)c(NCCN2CCOCC2)nc2ccc(-c3ccc(=O)[nH]c3)nc21,0.534 µM,,,,,,
CCCOCCn1c(=O)c(NCCN2CCOCC2)nc2ccc(-c3cnc(OC)nc3)nc21,0.0267 µM,> 2 µM,> 2 µM,,,,
Cc1noc(C)c1-c1ccc2nc(NCCN3CCOCC3)c(=O)n(CC3CCCCC3)c2n1,0.001 µM,0.0416 µM,0.286 µM,,,,
O=c1c(NCC2CCOCC2)nc2ccc(-c3ccc(F)cc3)nc2n1Cc1ccccn1,0.0203 µM,0.92 µM,0.97 µM,,,,
CCCOCCn1c(=O)c(NCC2CCOCC2)nc2ccc(-c3ccc(OC)nc3)nc21,0.0023 µM,0.35 µM,1.23 µM,,> 600,> 100,
O=c1c(NCCN2CCOCC2)nc2ccc(-c3ccc(F)cc3)nc2n1CC1CCCCC1,0.0046 µM,0.24 µM,0.405 µM,,,> 100,
O=c1c(NCC2CCOCC2)nc2ccc(-c3ccc(F)cc3)nc2n1Cc1cc(F)cc(F)c1,0.0027 µM,0.91 µM,0.39 µM,,,,

Compound,IC50 [1],IC50 [2],IC50 [3],solubility [4],Ratio IC50 [5],Ratio IC50 [6],half-life [7]
Nc1nc2ccc(-c3ccc(F)cc3)nc2n(CC2CCCCC2)c1=O,0.0285 µM,0.114 µM,0.145 µM,,,,
O=c1c(NCC2CCOCC2)nc2ccc(-c3ccc(F)cc3)nc2n1Cc1cccnc1,0.0025 µM,0.375 µM,0.474 µM,,,,
O=c1c(NCCN2CCOCC2)nc2ccc(-c3ccc(F)c(F)c3)nc2n1CC1CCCCC1,0.0016 µM,0.195 µM,0.213 µM,,,> 100,
CCOCCn1c(=O)c(NCC2CCOCC2)nc2ccc(-c3ccc(F)cc3)nc21,0.149 µM,,,,,,
CCCn1ccc(=O)c2c(N)nc(-c3ccccc3)cc21,0.051 µM,0.006 µM,,,,,
COc1ccc(-c2ccc3nc(NCC4CCOCC4)c(=O)n(CC4CCCCC4)c3n2)cn1,0.0003 µM,0.032 µM,0.0081 µM,,,,
CCCOCCn1c(=O)c(NCCN2CCOCC2)nc2ccc(-c3ccc(OC)nc3)nc21,0.0024 µM,0.317 µM,1.54 µM,,> 600,> 100,3 h
COc1ccc(Cn2c(=O)c(NCCN3CCOCC3)nc3ccc(-c4ccc(F)cc4)nc32)cc1,0.0013 µM,0.0101 µM,0.345 µM,,100,,
CCCOCCn1c(=O)c(NCC(=O)N(C)C)nc2ccc(-c3ccc(OC)nc3)nc21,0.0145 µM,1.19 µM,1.21 µM,,> 600,> 100,
CC(C)Cn1c(=O)c(NCC2CCOCC2)nc2ccc(-c3ccc(F)cc3)nc21,0.224 µM,,,,,,
CCCOCCn1c(=O)c(NCC2CCOCC2)nc2ccc(-c3ccc(F)cc3)nc21,0.0224 µM,> 2 µM,> 2 µM,,,,
O=c1c(NCC2CCOCC2)nc2ccc(-c3ccc(F)cc3)nc2n1CC1CCCCC1,0.003 µM,0.459 µM,0.324 µM,,,> 100,
CN(C)C(=O)CNc1nc2ccc(-c3ccc(F)cc3)nc2n(CC2CCCCC2)c1=O,0.0035 µM,> 2 µM,0.0909 µM,,,,
CCCOCCn1c(=O)c(NCCN2CCOCC2)nc2ccc(-c3ccc(F)cc3)nc21,0.0333 µM,1.85 µM,> 2 µM,,,,
CCCOCCn1c(=O)c(NCC2CCOCC2)nc2ccc(-c3ccncc3)nc21,0.0339 µM,1.17 µM,> 2 µM,,,,
O=c1c(NCc2cccnc2)nc2ccc(-c3ccc(F)cc3)nc2n1CC1CCCCC1,0.0134 µM,0.871 µM,0.558 µM,,,,

# From ChEMBL document CHEMBL1154009, “Identification, synthesis and SAR of amino substituted pyrido[3,2b]pyrazinones as potent and selective PDE5 inhibitors” (Bioorg Med Chem Lett, 2009)
